Tests used:
[1] = tested on: SK-MEL-3 xenografts; experiment: Tissue distribution in mice bearing SK-MEL-3 xenografts; assay type: in vivo, NCr^nu/nu mice; details: SK-MEL-3 xenograft mice; for Tissue distribution: Blood: tail vein
Summary of the method: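 Male athymic NCr nu/nu mice received 0.25 mL of cells (8 × 10⁶/mL in 1:1 D-PBS-glucose-pyruvate/Matrigel) into the right hind flank. Tumours were used at 100–500 mm³ (~21 days). Tail-vein bolus of ~74 KBq tracer in 0.05 mL; n = 5 per time point. Mice were killed by CO₂ at 1, 4 and 24 h. Organs and tumour were weighed wet and gamma-counted; results are %ID/g, mean ± SD.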

[2] = Projected human dosimetry extrapolated from cynomolgus monkey scintigraphy; assay type: in vivo, cynomolgus monkeys
Summary of the method: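 Regions of interest (total body, lung, kidney, thyroid, eye) were drawn on anterior/posterior monkey images at each time point. Uptake was normalised to % total body dose, with the first pre-voiding image set as 100%. Time integrals went into OLINDA/EXM: adult male phantom, 4.8 h bladder voiding interval, unit-density sphere model for eye. The intestine margin is referenced to a 45 Gy limit at 4.7 GBq/70 kg.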

[3] = at anticipated human dose 4.7 GBq/70 kg patient
[4] = extrapolated from cynomolgus monkeys

In the case of `CCN(CC)CCNC(=O)c1cc(I)c(NC(=O)c2ccc(F)cc2)cc1OC` [[^131I]MIP-1145, N-(2-diethylamino-ethyl)-4-(4-fluoro-benzamido)-5-iodo-2-methoxy-benzamide], the “Tissue distribution: Tumor” value ([1]; 1 hour) is reported as 3.77 ± 1.68 %ID/g, the “Tissue distribution: Blood” value ([1]; 1 hour post-injection) is reported as 0.75 ± 0.12 %ID/g and the “Tissue distribution: Adipose” value ([1]; 4 hours) is reported as 1.03 ± 0.26 %ID/g. The “Tissue distribution: Bone” value ([1]; 4 hours) was 0.95 ± 0.14 %ID/g, the “Tissue distribution: Brain” value ([1]; 4 hours) was 0.19 ± 0.02 %ID/g and the “Tissue distribution: Heart” value ([1]; 4 hours) was 1.32 ± 0.18 %ID/g. The “Tissue distribution: Kidneys” value ([1]; 4 hours) was 13.12 ± 2.68 %ID/g, the “Tissue distribution: Large Intestine” value ([1]; 4 hours) was 18.91 ± 3.84 %ID/g and the “Tissue distribution: Liver” value ([1]; 4 hours) was 5.18 ± 0.59 %ID/g. The “Tissue distribution: Lungs” value ([1]; 4 hours) was 6.87 ± 1.33 %ID/g, the “Tissue distribution: Skeletal Muscle” value ([1]; 4 hours) was 0.73 ± 0.16 %ID/g and the “Tissue distribution: Small Intestine” value ([1]; 4 hours) was 17.21 ± 2.05 %ID/g. For the same compound, the “Tissue distribution: Spleen” value ([1]; 4 hours) was 3.75 ± 0.60 %ID/g, the “Tissue distribution: Stomach” value ([1]; 4 hours) was 10.74 ± 2.52 %ID/g and the “Tissue distribution: Testes” value ([1]; 4 hours) was 1.07 ± 0.09 %ID/g. The “Tissue distribution: Tumor” value ([1]; 4 hours) was 8.82 ± 3.55 %ID/g, the “Tumor:blood ratio” value ([1]; 4 hours post-injection) was 25.2 and the “Tissue distribution: Blood” value ([1]; 4 hours post-injection) was 0.35 ± 0.04 %ID/g. For the same compound, the “Tissue distribution: Adipose” value ([1]; 24 hours) was 0.09 ± 0.05 %ID/g, the “Tissue distribution: Bone” value ([1]; 24 hours) was 0.09 ± 0.08 %ID/g and the “Tissue distribution: Brain” value ([1]; 24 hours) was 0.01 ± 0.01 %ID/g. For the same compound, the “Tissue distribution: Heart” value ([1]; 24 hours) was 0.04 ± 0.03 %ID/g, the “Tissue distribution: Kidneys” value ([1]; 24 hours) was 0.51 ± 0.18 %ID/g and the “Tissue distribution: Large Intestine” value ([1]; 24 hours) was 2.24 ± 0.67 %ID/g. The “Tissue distribution: Liver” value ([1]; 24 hours) was 0.50 ± 0.07 %ID/g, the “Tissue distribution: Lungs” value ([1]; 24 hours) was 0.29 ± 0.08 %ID/g and the “Tissue distribution: Skeletal Muscle” value ([1]; 24 hours) was 0.03 ± 0.02 %ID/g. The “Tissue distribution: Small Intestine” value ([1]; 24 hours) was 1.03 ± 0.24 %ID/g, the “Tissue distribution: Spleen” value ([1]; 24 hours) was 0.12 ± 0.03 %ID/g and the “Tissue distribution: Stomach” value ([1]; 24 hours) was 1.41 ± 0.53 %ID/g. The “Tissue distribution: Testes” value ([1]; 24 hours) was 0.22 ± 0.02 %ID/g, the “Tissue distribution: Tumor” value ([1]; 24 hours) was 5.91 ± 3.94 %ID/g and the “Tumor:blood ratio” value ([1]; 24 hours post-injection) was 197. For the same compound, the “Tissue distribution: Blood” value ([1]; 24 hours post-injection) was 0.03 ± 0.00 %ID/g, the “Margin of lower large intestine dose below the allowable exposure limit of 45 Gy” value [2, 3] was 3.3 times and the “Radiation absorbed dose to the lower large intestine” value [2, 3] was 13.3 Gy. For the same compound, the “Radiation dose to the eye” value [2, 3] was 6.1 Gy, the “Effective Dose” value [2, 4] was 1.40E+00 ± 6.30E-01 mGy/MBq and the “Effective Dose Equivalent” value [2, 4] was 9.20E-01 ± 3.70E-01 mGy/MBq. The “Projected human organ radiation absorbed dose: Brain” value [2, 4] was 7.00E-02 ± 1.50E-02 mGy/MBq, the “Projected human organ radiation absorbed dose: Breasts” value [2, 4] was 6.40E-02 ± 1.40E-02 mGy/MBq and the “Projected human organ radiation absorbed dose: Eyes” value [2, 4] was 1.30E+00 ± 6.70E-01 mGy/MBq. For the same compound, the “Projected human organ radiation absorbed dose: Gallbladder Wall” value [2, 4] was 1.20E-01 ± 1.90E-02 mGy/MBq, the “Projected human organ radiation absorbed dose: Heart Wall” value [2, 4] was 8.00E-02 ± 1.80E-02 mGy/MBq and the “Projected human organ radiation absorbed dose: Kidneys” value [2, 4] was 1.10E-01 ± 7.70E-02 mGy/MBq. The “Projected human organ radiation absorbed dose: Liver” value [2, 4] was 8.60E-02 ± 1.70E-02 mGy/MBq, the “Projected human organ radiation absorbed dose: Lungs” value [2, 4] was 6.70E-02 ± 2.00E-02 mGy/MBq and the “Projected human organ radiation absorbed dose: Muscle” value [2, 4] was 8.80E-02 ± 1.60E-02 mGy/MBq. The “Projected human organ radiation absorbed dose: Osteogenic Cells” value [2, 4] was 1.60E-01 ± 3.30E-02 mGy/MBq, the “Projected human organ radiation absorbed dose: Ovaries” value [2, 4] was 2.00E-01 ± 1.90E-02 mGy/MBq and the “Projected human organ radiation absorbed dose: Pancreas” value [2, 4] was 9.20E-02 ± 1.90E-02 mGy/MBq. For the same compound, the “Projected human organ radiation absorbed dose: Red Marrow” value [2, 4] was 8.70E-02 ± 1.40E-02 mGy/MBq, the “Projected human organ radiation absorbed dose: Skin” value [2, 4] was 6.60E-02 ± 1.40E-02 mGy/MBq and the “Projected human organ radiation absorbed dose: Small Intestine” value [2, 4] was 3.40E-01 ± 1.80E-02 mGy/MBq. The “Projected human organ radiation absorbed dose: Spleen” value [2, 4] was 8.50E-02 ± 1.80E-02 mGy/MBq, the “Projected human organ radiation absorbed dose: Stomach Wall” value [2, 4] was 9.80E-02 ± 1.80E-02 mGy/MBq and the “Projected human organ radiation absorbed dose: Testes” value [2, 4] was 8.60E-02 ± 1.60E-02 mGy/MBq. For the same compound, the “Projected human organ radiation absorbed dose: Thymus” value [2, 4] was 7.80E-02 ± 1.70E-02 mGy/MBq, the “Projected human organ radiation absorbed dose: Uterus” value [2, 4] was 1.50E-01 ± 1.80E-02 mGy/MBq and the “Projected human radiation absorbed dose: Total Body” value [2, 4] was 1.00E-01 ± 1.60E-02 mGy/MBq. For the same compound, the “Projected human organ radiation absorbed dose: Adrenals” value ([2]; extrapolated from cynomolgus monkeys, adult male phantom) was 8.50E-02 ± 1.80E-02 mGy/MBq, the “Projected human organ radiation absorbed dose: Urinary Bladder Wall” value ([2]; extrapolated from cynomolgus monkeys, 4.8 hour voiding interval) was 6.20E-01 ± 4.10E-02 mGy/MBq and the “Projected human organ radiation absorbed dose: LLI Wall” value ([2]; extrapolated from cynomolgus monkeys, lower large intestine) was 2.80E+00 ± 1.80E-02 mGy/MBq. For the same compound, the “Projected human organ radiation absorbed dose: ULI Wall” value ([2]; extrapolated from cynomolgus monkeys, upper large intestine) was 1.10E+00 ± 1.50E-02 mGy/MBq, the “Projected human organ radiation absorbed dose: Thyroid” value ([2]; extrapolated from cynomolgus monkeys, without thyroid blockade) was 1.80E+01 ± 1.30E+01 mGy/MBq and the “Therapeutic dose supported as safe for administration” value ([2]; human projection, dose-limiting organ lower large intestine) was “up to 16.2 GBq”. The “Projected human radiation absorbed dose: all other organs” value ([2]; organs other than thyroid, large intestine and eyes) was 0.064-1.1 mGy/MBq.
